Laboratory results published in BindingDB's records for doi:10.1016/j.ejmech.2021.113333 (Fudan University, 2021).

Target: T1, Signal transducer and activator of transcription 1-alpha/beta (Homo sapiens, UniProt P42224)
T1 sequence (P42224 whole entry): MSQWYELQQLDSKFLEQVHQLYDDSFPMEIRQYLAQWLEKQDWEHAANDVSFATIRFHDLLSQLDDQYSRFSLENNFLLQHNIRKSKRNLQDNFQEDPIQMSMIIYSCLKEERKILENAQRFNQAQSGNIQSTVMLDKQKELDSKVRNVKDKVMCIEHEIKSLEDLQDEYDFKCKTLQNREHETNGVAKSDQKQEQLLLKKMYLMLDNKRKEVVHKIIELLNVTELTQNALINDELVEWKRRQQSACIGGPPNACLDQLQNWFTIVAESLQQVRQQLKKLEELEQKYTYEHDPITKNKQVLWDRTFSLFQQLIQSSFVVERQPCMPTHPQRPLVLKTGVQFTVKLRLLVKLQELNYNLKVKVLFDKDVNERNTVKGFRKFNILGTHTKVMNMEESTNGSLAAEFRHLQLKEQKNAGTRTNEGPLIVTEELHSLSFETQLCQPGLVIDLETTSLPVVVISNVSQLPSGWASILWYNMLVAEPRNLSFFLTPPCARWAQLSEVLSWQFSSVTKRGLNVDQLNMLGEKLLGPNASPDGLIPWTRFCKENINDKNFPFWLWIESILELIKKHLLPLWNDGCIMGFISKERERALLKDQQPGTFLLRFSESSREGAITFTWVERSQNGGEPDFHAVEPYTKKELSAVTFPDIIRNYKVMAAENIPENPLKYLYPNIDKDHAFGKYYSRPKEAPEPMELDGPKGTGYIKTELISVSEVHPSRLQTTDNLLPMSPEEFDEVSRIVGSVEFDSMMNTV
Assay: Inhibition of IFN-gamma-induced STAT1 transcriptional activity in human HepG2 cells by luciferase reporter gene assay
In short: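 STAT1-dependent luciferase reporter assay in HepG2 cells with IFN-γ stimulation; mean ± SD of at least three independent experiments.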

IC50 [nM]	Structure (SMILES)
350	CCCC(C)Oc1ccc(C(=O)Nc2ccc3nc(SCC(=O)N[C@@H](C)c4ccccc4)sc3c2)c(OC)c1C (some centres not stated)
320	CCCC(C)Oc1ccc(C(=O)Nc2ccc3nc(SCC(=O)N[C@@H](C)c4ccc(OC)cc4)sc3c2)c(OC)c1C (some centres not stated)
